Experimental data published in article PMC5704914 (Biochemistry, 2017).

System: α11.2 AAs 1506-1871
Test: Yeast two-hybrid interaction of α-actinin-1 fragments with α11.2 C-terminus
Assay type: binding, rabbit
Details: α-actinin-1 prey in pGADT7; X-α-Gal
How it was run: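 Bait plasmids (α11.2 C-terminal fragments) and α-actinin-1 full-length or fragment prey (Gal4 activation domain, pGADT7) were co-transformed into Y2H Gold yeast. Co-transformants were selected on Leu−/Trp− plates with X-α-Gal, then colonies were replated onto Leu/Trp/His/Ade quadruple-dropout plates plus X-α-Gal to score interaction.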

B1: SR234EF: C-terminal four EF hands preceded by three spectrin repeats of α-actinin-1 (AAs 391-892) (protein)
chain: RLDHLAEKFRQKASIHEAWTDGKEAMLRQKDYETATLSEIKALLKKHEAFESDLAAHQDRVEQIAAIAQELNELDYYDSPSVNARCQKICDQWDNLGALTQKRREALERTEKLLETIDQLYLEYAKRAAPFNNWMEGAMEDLQDTFIVHTIEEIQGLTTAHEQFKATLPDADKERLAILGIHNEVSKIVQTYHVNMAGTNPYTTITPQEINGKWDHVRQLVPRRDQALTEEHARQQHNERLRKQFGAQANVIGPWIQTKMEEIGRISIEMHGTLEDQLSHLRQYEKSIVNYKPKIDQLEGDHQLIQEALIFDNKHTNYTMEHIRVGWEQLLTTIARTINEVENQILTRDAKGISQEQMNEFRASFNHFDRDHSGTLGPEEFKACLISLGYDIGNDPQGEAEFARIMSIVDPNRLGVVTFQAFIDFMSRETADTDTADQVMASFKILAGDKNYITMDELRRELPPDQAEYCIARMAPYTGPDSVPGALDYMSFSTALYGESDL
modifications: left off: Gal4 activation domain, end not stated, kept
interaction of α-actinin-1 polypeptide with α11.2 AAs 1506-1871 (Y2H): consistently strong interaction readouts
